Drawing on ChEMBL document CHEMBL3271976, “Cardenolide analogues. 2. 22-Methylenecard-14-enolides” (J Med Chem, 1977), this text covers IC50, Activity and solubility for 6 compounds.

pIC50: −log10 of the molar value. Active and inactive are the calls of the source. The rule behind the calls is not given here.

A short description of series [1]: Inhibition of rat brain sodium/potassium-transporting ATPase in presence of Mg2+ and Na+. The conditions noted are these: read-out: I50. A digest of the protocol: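 Rat brain Na+,K+-ATPase assayed with no preincubation of steroid and enzyme. Na+,K+-dependent activity was taken as activity with Mg2+, Na+ and K+ minus basal activity from tubes with Mg2+ and Na+ only. I50 (M) is from two to four runs.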

Series [2] in a line: Inhibition of rat brain sodium/potassium-transporting ATPase after 10 mins in presence of Mg2+ and Na+. To be noted: read-out: I50. Summed up:
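Rat brain Na+,K+-ATPase. The steroid was added to enzyme medium lacking K+ and preincubated 10 min, then KCl was added to start Na+,K+-ATPase activity. Basal activity from tubes with Mg2+ and Na+ only was subtracted from activity with Mg2+, Na+ and K+. I50 (M) is from two to four runs.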

The species entered for the next series is Cavia porcellus. Put plainly: Inotropic activity at guinea pig left atria sodium/potassium-transporting ATPase up to 10^-4 M.
A short description of series [3]: Solubility of the compound in propylene glycol. It is filed as physicochemical.

Turning to `C=C1C(=O)OC[C@H]1[C@H]1CC=C2[C@@H]3CC[C@@H]4C[C@@H](O)CC[C@]4(C)[C@H]3CC[C@@]21C`, the pIC50 in series [1] and in series [2] was < 4.00 each time. Moreover, the outcome in the series filed under Cavia porcellus was inactive. Further, the solubility result in series [3] is recorded as “Insoluble”.
In the case of `C[C@]12CC[C@H](O)C[C@H]1CC[C@H]1C3=CC[C@H](C4=CC(=O)OC4)[C@@]3(C)CC[C@@H]12`, the pIC50 in series [1] was 4.20; in series [2], 4.40. Moreover, the result in the series filed under Cavia porcellus was inactive. Further, in series [3], the solubility entry was “Insoluble”.
In the case of `C[C@H]1O[C@@H](O[C@H]2[C@@H](O)C[C@H](O[C@H]3[C@@H](O)C[C@H](O[C@H]4CC[C@@]5(C)[C@H](CC[C@@H]6[C@@H]5CC[C@]5(C)[C@@H](C7=CC(=O)OC7)CC[C@]65O)C4)O[C@@H]3C)O[C@@H]2C)C[C@H](O)[C@@H]1O` [DIGITOXIN], the pIC50 is 6.15 in series [1] and 6.62 in series [2].
Turning to `C[C@@H]1O[C@@H](O[C@H]2C[C@@H](O)[C@]3(CO)[C@H]4[C@H](O)C[C@]5(C)[C@@H](C6=CC(=O)OC6)CC[C@]5(O)[C@@H]4CC[C@]3(O)C2)[C@H](O)[C@H](O)[C@H]1O` [OUABAIN], the pIC50 in series [1] was 6.30; in series [2] it was 7.40.
`C[C@]12CC[C@H](O)C[C@H]1CC[C@@H]1[C@@H]2CC[C@]2(C)[C@@H](C3=CC(=O)OC3)CC[C@]12O` [DIGITOXIGENIN]: the pIC50 in series [1] was 6.34; in series [2], 6.30.
In the case of `C=C1C(=O)OC[C@@H]1[C@H]1CC=C2[C@@H]3CC[C@@H]4C[C@@H](O)CC[C@]4(C)[C@H]3CC[C@@]21C`, in the series listed under Cavia porcellus, the result was inactive. In series [3], the solubility entry was “Insoluble”.
